The source of these data is ChEMBL document CHEMBL1781975, “Synthesis, crystal structure and antimicrobial activity of deoxybenzoin derivatives from genistein” (2008).

≈ marks a conversion by molar mass, not a printed value. Calls of active or inactive are those of the source. The calls are words filed in the database; no cut-off is given here.

Assay [1] has as its system Bacillus subtilis. In words: Antibacterial activity against Bacillus subtilis after 24 hrs by MTT assay. The assay is classed as functional. The essentials: (§1)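 Broth microdilution MIC in Mueller-Hinton medium, compounds from a 50 mg/ml DMSO stock serially diluted in the wells. Inoculum approx. 10⁵ cfu/ml, incubated 37 °C for 24 h. MIC read visually. PBS (pH 7.4) with 2 mg/ml MTT then added, 12 h further incubation at room temperature, OD at 550 nm.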
A general note: Formazan colour is commonly taken as a measure of viable cells.

In assay [2] the test system is Escherichia coli. In words: Antibacterial activity against Escherichia coli after 24 hrs by MTT assay. It counts as functional. The essentials:
as §1

The subject of assay [3] is Pseudomonas fluorescens. The assay is described as follows: Antibacterial activity against Pseudomonas fluorescens after 24 hrs by MTT assay. It counts as functional. The essentials: as §1
Assay [4] concerns Staphylococcus aureus. The assay is described as follows: Antibacterial activity against Staphylococcus aureus after 24 hrs by MTT assay. It counts as functional. The essentials:
as §1

Assay [5] relates to Aspergillus niger. The assay is described as follows: Antifungal activity against Aspergillus niger after 48 hrs by MTT assay. It counts as functional, organism-based. The essentials: (§2)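 Fungi tested by microdilution in RPMI-1640 buffered with 0.165 mol/L MOPS to pH 7.0. Compounds from a 50 mg/ml DMSO stock serially diluted. Inoculum approx. 10⁵ cfu/ml, 37 °C for 48 h. MIC scored visually, then MTT (2 mg/ml in PBS) added, 12 h at room temperature, absorbance 550 nm.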

In assay [6] the test system is Candida albicans. The assay is described as follows: Antifungal activity against Candida albicans after 48 hrs by MTT assay. It counts as functional, organism-based. The essentials:
as §2

In assay [7] the test system is Trichophyton rubrum. In words: Antifungal activity against Trichophyton rubrum after 48 hrs by MTT assay. The assay is classed as functional, organism-based. The essentials:
as §2

Consider `COc1ccc(CC(=O)c2c(O)cc(OC)cc2OC)cc1`, for which the MIC in assay [1], in assay [2], in assay [3] and in assay [4] was above 50 mg/L in each case. Further, the MIC entry in assay [5], in assay [6] and in assay [7] was “inactive” throughout.

On to `O=C(Cc1ccc(OCCCBr)cc1)c1c(O)cc(OCCCBr)cc1OCCCBr`, for which the MIC in assay [1] is 25 mg/L (≈ 40.1 µM); in assay [2], 25 mg/L (≈ 40.1 µM); in assay [3], above 50 mg/L; in assay [4], above 50 mg/L. Also, the MIC entry in assay [5], in assay [6] and in assay [7] was “inactive” throughout.

For the compound `O=C(O)COc1ccc(CC(=O)c2c(O)cc(OCC(=O)O)cc2OCC(=O)O)cc1`, the MIC in assay [1] is 45.5 mg/L (≈ 105 µM); in assay [2], 48.5 mg/L (≈ 112 µM); in assay [3], above 50 mg/L; in assay [4], above 50 mg/L. Also, the MIC entry in assay [5], in assay [6] and in assay [7] was “inactive” each time.

Turning to `COc1ccc(CC(=O)c2c(OC)cc(OC)c(Cc3c(OC)cc(OC)c(C(=O)Cc4ccc(OC)cc4)c3O)c2O)cc1`, the MIC in assay [1] was 31.5 mg/L (≈ 51.1 µM); in assay [2] it was 38.5 mg/L (≈ 62.4 µM); in assay [3], above 50 mg/L; in assay [4], above 50 mg/L. For the same compound, the MIC result in assay [5], in assay [6] and in assay [7] was “inactive” each time.

As for `O=c1c(-c2ccc(O)cc2)coc2cc(O)cc(O)c12` [GENISTEIN], the MIC in assay [1], in assay [2], in assay [3] and in assay [4] was above 50 mg/L throughout. In addition, the MIC entry in assay [5], in assay [6] and in assay [7] was “inactive” each time.

With `O=C(Cc1ccc(OCCBr)cc1)c1c(O)cc(OCCBr)cc1OCCBr`, the minimum inhibitory concentration (MIC) is 30.5 mg/L (≈ 52.5 µM) in assay [1], 36.5 mg/L (≈ 62.8 µM) in assay [2], above 50 mg/L in assay [3] and above 50 mg/L in assay [4]. For the same compound, the MIC entry in assay [5], in assay [6] and in assay [7] was “inactive” each time.

Turning to `O=C(O)COc1ccc(CC(=O)c2c(OCC(=O)O)cc(OCC(=O)O)c(Cc3c(OCC(=O)O)cc(OCC(=O)O)c(C(=O)Cc4ccc(OCC(=O)O)cc4)c3O)c2O)cc1`, the MIC in assay [1] is 12.5 mg/L (≈ 14.2 µM); in assay [2], 25 mg/L (≈ 28.4 µM); in assay [3], above 50 mg/L; in assay [4], above 50 mg/L. Also, the MIC result in assay [5], in assay [6] and in assay [7] was “inactive” throughout.

On to `O=C(Cc1ccc(O)cc1)c1c(O)cc(O)cc1O`, for which the minimum inhibitory concentration (MIC) is 40.5 mg/L (≈ 156 µM) in assay [1], 42.5 mg/L (≈ 163 µM) in assay [2], above 50 mg/L in assay [3] and above 50 mg/L in assay [4]. The MIC entry in assay [5], in assay [6] and in assay [7] was “inactive” each time.

`CC(=O)N1CCN(c2ccc(OCC3COC(Cn4ccnc4)(c4ccc(Cl)cc4Cl)O3)cc2)CC1` (stereo not given) [KETOCONAZOLE]: the MIC in assay [1], in assay [2], in assay [3] and in assay [4] was above 50 mg/L each time.

In the case of `O=C(Cc1ccc(OCCCBr)cc1)c1c(OCCCBr)cc(OCCCBr)c(Cc2c(OCCCBr)cc(OCCCBr)c(C(=O)Cc3ccc(OCCCBr)cc3)c2O)c1O`, the MIC in assay [1] is 6.25 mg/L (≈ 4.97 µM); in assay [2] it was 17.5 mg/L (≈ 13.9 µM); in assay [3], above 50 mg/L; in assay [4], above 50 mg/L. Further, the MIC entry in assay [5], in assay [6] and in assay [7] was “inactive” each time.

Take `CC1(C)S[C@@H]2[C@H](NC(=O)Cc3ccccc3)C(=O)N2[C@H]1C(=O)O` [PENICILLIN G]: the MIC in assay [1] is 7.8 mg/L (≈ 23.3 µM); in assay [2], above 50 mg/L; in assay [3], above 50 mg/L; in assay [4] it was 2 mg/L (≈ 5.98 µM).

With `NC[C@H]1O[C@H](O[C@H]2[C@H](O)[C@@H](O[C@H]3O[C@H](CO)[C@@H](O)[C@H](N)[C@H]3O)[C@H](N)C[C@@H]2N)[C@H](O)[C@@H](O)[C@@H]1O` [KANAMYCIN], the minimal inhibitory concentration (MIC) was found to be 1 mg/L (≈ 2.06 µM) in assay [1], 0.45 mg/L (≈ 0.929 µM) in assay [2], 3.9 mg/L (≈ 8.05 µM) in assay [3] and 1 mg/L (≈ 2.06 µM) in assay [4].

Usually MIC stands for the least concentration at which growth counts as inhibited.
